Measured values reported in PMC10205775 (Saudi Pharmaceutical Journal : SPJ, 2023).
Values joined by “and” are separate entries in the source; they are usually repeats but may differ in a detail not shown here. Identical values can stand only once.

Columns and labels:
[1] = system: HepG2, MCF-7, MDA-MB-231 and HeLa; experiment: MTT antiproliferative assay, all tested cell lines; assay type: cell-based; conditions: Homo sapiens, read-out: IC50 values against all tested cell lines (range)
HeLa = experiment: MTT antiproliferative assay, HeLa; conditions: Homo sapiens, read-out: In vitro Cytotoxicity IC50 HeLa
HepG2 = experiment: MTT antiproliferative assay, HepG2; assay type: cell-based; conditions: Homo sapiens, HepG2, read-out: In vitro Cytotoxicity IC50 HepG2
MDA-MB-231 = experiment: MTT antiproliferative assay, MDA-MB-231; assay type: cell-based; conditions: Homo sapiens, MDA-MB-231, read-out: In vitro Cytotoxicity IC50 MDA-MB-231
MCF-7 = experiment: MTT antiproliferative assay, MCF-7; conditions: Homo sapiens, MCF7, read-out: In vitro Cytotoxicity IC50 MCF-7
Caspase 9 = experiment: Apoptotic protein expression, Caspase 9; assay type: cell-based, human; conditions: HepG2 cells, 8.39 μM of compound 7, 24 h; control = 1
In short: (§1)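 HepG2 cells were incubated with 8.39 μM test compound for 24 h. Apoptotic protein levels were measured by a previously reported method. Expression was normalised to β-actin and given as fold change versus untreated HepG2 cells, which were set to 1. Values are means of three experiments.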

Caspase 3 = experiment: Apoptotic protein expression, Caspase 3; assay type: cell-based, human; conditions: HepG2 cells, 8.39 μM of compound 7, 24 h; control = 1
In short: as §1

HepG2 cells [2] = experiment: Annexin-V/propidium iodide double staining apoptosis assay; assay type: cell-based, human; conditions: 24 h incubation
EGFR = EGFR (Homo sapiens, UniProt P00533); experiment: In vitro protein kinase assay, EGFR; assay type: biochemical
EGFR, sequence (P00533 25-1210): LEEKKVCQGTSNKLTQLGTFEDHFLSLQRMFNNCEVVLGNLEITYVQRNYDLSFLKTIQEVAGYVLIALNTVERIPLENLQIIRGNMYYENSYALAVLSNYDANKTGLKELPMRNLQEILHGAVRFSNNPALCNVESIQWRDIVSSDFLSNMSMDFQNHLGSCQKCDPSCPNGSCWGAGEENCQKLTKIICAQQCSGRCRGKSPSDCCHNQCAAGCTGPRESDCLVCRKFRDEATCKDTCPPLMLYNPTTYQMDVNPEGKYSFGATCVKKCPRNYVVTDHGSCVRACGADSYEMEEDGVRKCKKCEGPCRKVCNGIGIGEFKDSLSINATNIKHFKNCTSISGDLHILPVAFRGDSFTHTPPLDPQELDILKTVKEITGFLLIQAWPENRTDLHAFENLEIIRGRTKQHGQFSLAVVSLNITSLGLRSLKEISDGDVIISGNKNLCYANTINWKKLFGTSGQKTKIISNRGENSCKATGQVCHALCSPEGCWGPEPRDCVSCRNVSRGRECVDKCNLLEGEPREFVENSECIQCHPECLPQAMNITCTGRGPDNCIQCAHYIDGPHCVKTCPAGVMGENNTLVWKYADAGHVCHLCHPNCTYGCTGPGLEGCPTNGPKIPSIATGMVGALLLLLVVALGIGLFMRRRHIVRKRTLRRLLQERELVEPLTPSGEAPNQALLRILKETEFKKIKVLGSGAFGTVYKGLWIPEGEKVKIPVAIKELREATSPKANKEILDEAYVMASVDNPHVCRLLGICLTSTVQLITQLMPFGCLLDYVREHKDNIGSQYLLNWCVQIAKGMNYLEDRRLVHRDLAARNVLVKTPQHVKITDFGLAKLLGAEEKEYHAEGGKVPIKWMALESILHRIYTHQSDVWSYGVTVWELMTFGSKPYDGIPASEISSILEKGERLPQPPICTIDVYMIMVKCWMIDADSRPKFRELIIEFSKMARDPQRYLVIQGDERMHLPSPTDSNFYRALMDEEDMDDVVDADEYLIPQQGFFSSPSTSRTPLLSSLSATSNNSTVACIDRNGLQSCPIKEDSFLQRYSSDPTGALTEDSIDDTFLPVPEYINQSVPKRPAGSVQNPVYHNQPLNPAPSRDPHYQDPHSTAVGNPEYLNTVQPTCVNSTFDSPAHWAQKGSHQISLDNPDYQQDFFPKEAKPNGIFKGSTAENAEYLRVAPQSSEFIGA

CDK2 = CDK2 (Homo sapiens, UniProt P24941); experiment: In vitro protein kinase assay, CDK2; assay type: biochemical
HepG2 cells [3] = experiment: Cell cycle distribution by flow cytometry; assay type: cell-based, human; conditions: 8.39 μM of compound 7, 24 h
Her2 = Her2 (Homo sapiens, UniProt P04626); experiment: In vitro protein kinase assay, Her2; assay type: biochemical
Her2, sequence (P04626 23-1255): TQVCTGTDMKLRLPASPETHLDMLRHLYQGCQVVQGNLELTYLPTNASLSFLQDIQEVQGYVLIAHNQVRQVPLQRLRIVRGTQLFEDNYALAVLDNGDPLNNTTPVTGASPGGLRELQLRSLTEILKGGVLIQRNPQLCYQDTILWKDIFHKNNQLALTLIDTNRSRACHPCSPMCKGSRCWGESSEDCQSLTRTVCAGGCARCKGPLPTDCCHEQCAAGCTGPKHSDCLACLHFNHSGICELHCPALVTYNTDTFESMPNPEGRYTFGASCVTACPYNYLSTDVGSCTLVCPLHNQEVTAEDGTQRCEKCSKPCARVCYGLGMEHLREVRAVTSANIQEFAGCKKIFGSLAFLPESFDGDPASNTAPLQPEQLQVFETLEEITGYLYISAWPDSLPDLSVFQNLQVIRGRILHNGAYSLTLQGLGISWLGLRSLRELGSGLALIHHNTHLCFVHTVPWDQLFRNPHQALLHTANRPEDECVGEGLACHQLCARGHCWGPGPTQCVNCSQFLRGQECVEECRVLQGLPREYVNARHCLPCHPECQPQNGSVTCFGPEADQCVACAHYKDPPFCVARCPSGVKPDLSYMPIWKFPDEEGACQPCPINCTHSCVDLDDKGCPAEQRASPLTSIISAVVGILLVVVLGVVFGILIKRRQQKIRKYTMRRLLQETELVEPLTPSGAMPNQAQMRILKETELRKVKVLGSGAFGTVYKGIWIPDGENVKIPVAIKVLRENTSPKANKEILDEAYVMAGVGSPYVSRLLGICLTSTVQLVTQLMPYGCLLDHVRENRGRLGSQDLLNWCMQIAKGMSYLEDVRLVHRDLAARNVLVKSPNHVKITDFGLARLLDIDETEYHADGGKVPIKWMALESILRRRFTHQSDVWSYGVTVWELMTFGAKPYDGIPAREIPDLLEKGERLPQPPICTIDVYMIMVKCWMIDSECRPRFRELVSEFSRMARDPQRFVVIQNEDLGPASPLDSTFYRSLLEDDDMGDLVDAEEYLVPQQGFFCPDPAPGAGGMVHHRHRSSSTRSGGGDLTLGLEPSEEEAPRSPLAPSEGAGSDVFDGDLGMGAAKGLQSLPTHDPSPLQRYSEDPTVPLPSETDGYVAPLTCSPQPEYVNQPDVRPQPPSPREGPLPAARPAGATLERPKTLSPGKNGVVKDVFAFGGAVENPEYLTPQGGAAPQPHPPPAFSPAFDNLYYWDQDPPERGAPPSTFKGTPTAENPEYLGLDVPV

VEGFR2 = VEGFR2 (Homo sapiens, UniProt P35968); experiment: In vitro protein kinase assay, VEGFR2; assay type: biochemical
VEGFR2, sequence (P35968 20-1356): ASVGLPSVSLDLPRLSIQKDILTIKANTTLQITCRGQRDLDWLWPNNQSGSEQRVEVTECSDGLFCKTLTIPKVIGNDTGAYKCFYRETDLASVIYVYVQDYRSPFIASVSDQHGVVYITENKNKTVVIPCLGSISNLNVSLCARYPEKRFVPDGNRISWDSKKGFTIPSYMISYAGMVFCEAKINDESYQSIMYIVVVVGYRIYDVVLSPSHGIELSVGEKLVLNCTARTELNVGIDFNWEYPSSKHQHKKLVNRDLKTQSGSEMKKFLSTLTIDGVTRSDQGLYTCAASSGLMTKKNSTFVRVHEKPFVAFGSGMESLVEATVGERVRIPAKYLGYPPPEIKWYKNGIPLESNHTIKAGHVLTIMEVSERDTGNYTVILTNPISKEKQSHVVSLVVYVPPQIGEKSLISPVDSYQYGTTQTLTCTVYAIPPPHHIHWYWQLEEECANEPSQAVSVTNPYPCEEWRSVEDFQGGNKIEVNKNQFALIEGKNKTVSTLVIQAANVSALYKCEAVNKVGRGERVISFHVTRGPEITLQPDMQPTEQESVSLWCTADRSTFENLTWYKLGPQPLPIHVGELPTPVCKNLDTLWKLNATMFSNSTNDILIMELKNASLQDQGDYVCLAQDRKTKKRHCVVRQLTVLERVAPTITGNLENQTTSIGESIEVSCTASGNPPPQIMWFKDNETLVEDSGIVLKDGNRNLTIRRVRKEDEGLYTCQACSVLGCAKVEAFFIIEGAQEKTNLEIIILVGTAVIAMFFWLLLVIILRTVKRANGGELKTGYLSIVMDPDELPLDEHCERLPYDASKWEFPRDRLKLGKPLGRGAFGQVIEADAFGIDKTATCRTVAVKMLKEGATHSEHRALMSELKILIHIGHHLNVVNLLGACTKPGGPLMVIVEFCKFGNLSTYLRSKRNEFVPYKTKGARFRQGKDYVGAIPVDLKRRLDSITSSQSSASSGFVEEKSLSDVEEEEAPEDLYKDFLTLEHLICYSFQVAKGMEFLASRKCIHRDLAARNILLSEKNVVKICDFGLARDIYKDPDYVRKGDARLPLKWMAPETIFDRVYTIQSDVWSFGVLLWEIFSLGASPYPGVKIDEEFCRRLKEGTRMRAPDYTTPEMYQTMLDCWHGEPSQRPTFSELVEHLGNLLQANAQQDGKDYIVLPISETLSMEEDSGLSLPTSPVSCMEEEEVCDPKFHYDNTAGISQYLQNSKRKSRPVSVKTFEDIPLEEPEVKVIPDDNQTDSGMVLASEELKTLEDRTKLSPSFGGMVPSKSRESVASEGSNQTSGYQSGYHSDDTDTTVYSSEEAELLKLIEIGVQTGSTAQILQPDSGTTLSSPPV

Structure (SMILES) | IC50 (HeLa) [µM] | IC50 (HepG2) [µM] | IC50 (MDA-MB-231) [µM] | IC50 (MCF-7) [µM] | further results
O=C1Nc2ccccc2C1=NNc1ncnc2[nH]ccc12 [Compound 3, 3-(2-(7H-pyrrolo[2,3-d]pyrimidin-4-yl)hydrazineylidene)indolin-2-one] | 9.86 ± 0.7 | 19.1 ± 1.4 | 7.86 ± 0.6 | 14.2 ± 1.2 | IC50 [1]: 7.86 to 27.6 µM
O=C1Nc2ccc(Cl)cc2C1=NNc1ncnc2[nH]ccc12 [Compound 4, 3-(2-(7H-pyrrolo[2,3-d]pyrimidin-4-yl)hydrazineylidene)-5-chloroindolin-2-one] | 24.2 ± 1.8 | 28.4 ± 2.1 | 21.1 ± 1.8 | 33.9 ± 2.2 | 
O=C1Nc2ccc(F)cc2C1=NNc1ncnc2[nH]ccc12 [Compound 5, 3-(2-(7H-pyrrolo[2,3-d]pyrimidin-4-yl)hydrazineylidene)-5-fluoroindolin-2-one] | 29.1 ± 2 | 37.3 ± 2.5 | 32.5 ± 2.1 | 41.6 ± 2.6 | 
Cc1ccc2c(c1)C(=NNc1ncnc3[nH]ccc13)C(=O)N2 [Compound 6, 3-(2-(7H-pyrrolo[2,3-d]pyrimidin-4-yl)hydrazineylidene)-5-methylindolin-2-one] | 19.8 ± 1.3 | 11.7 ± 0.9 | 15.2 ± 1.1 | 27.6 ± 2 | IC50 [1]: 7.86 to 27.6 µM
COc1ccc2c(c1)C(=NNc1ncnc3[nH]ccc13)C(=O)N2 [Compound 7, 3-(2-(7H-pyrrolo[2,3-d]pyrimidin-4-yl)hydrazineylidene)-5-methoxyindolin-2-one] | 6.37 ± 0.3 | 8.39 ± 0.7 | 5.28 ± 0.3 | 9.08 ± 0.7 | Folds of gene expression (Normalized to β-actin) Caspase 9 (Caspase 9): 3.3 fold and 3.295 fold; Folds of gene expression (Normalized to β-actin) Caspase 3 (Caspase 3): 5.42 fold and 5.421 fold; Apoptosis Early (HepG2 cells [2]): 9.91%; Apoptosis Late (HepG2 cells [2]): 15.92%; Apoptosis Total (HepG2 cells [2]): 32.34%; Necrosis (HepG2 cells [2]): 6.51%; IC50 (EGFR): 0.166 ± 0.01 µM; IC50 (CDK2): 0.302 ± 0.016 µM; DNA content (%) %G1 (HepG2 cells [3]): 54.22%; DNA content (%) %G2/M (HepG2 cells [3]): 11.02%; DNA content (%) %S (HepG2 cells [3]): 34.76%; DNA content (%) %Sub–G1 (HepG2 cells [3]): 32.34%; increase of the DNA in the sub-G1 compared to untreated cells (HepG2 cells [3]): 17 fold; IC50 (Her2): 0.157 ± 0.022 µM; IC50 (VEGFR2): 0.224 ± 0.012 µM
O=C1Nc2ccc([N+](=O)[O-])cc2C1=NNc1ncnc2[nH]ccc12 [Compound 8, 3-(2-(7H-pyrrolo[2,3-d]pyrimidin-4-yl)hydrazineylidene)-5-nitroindolin-2-one] | 38 ± 2.2 | 52.1 ± 2.9 | 36.9 ± 2.4 | 48.5 ± 2.8 | 
COc1cccc2c1C(=O)c1c(O)c3c(c(O)c1C2=O)C[C@@](O)(C(=O)CO)C[C@@H]3O[C@H]1C[C@H](N)[C@H](O)[C@H](C)O1 [Doxorubicin, reference compound] |  | 4.5 ± 0.2 |  |  | 
